Publication PMC5598375 (Toxicology Reports, 2014)
Entries after “also recorded” stand apart in the source; their conditions may differ.

Columns and labels:
Drosophila strain = details: chronic treatment, cited from earlier work
[1] = tested on: 48 h-old mwh +/+ flr^3 larvae; assay: Wing spot test, PP-IX pretreatment then 20 Gy gamma rays; assay type: in vivo, Drosophila melanogaster; details: for Large single spots (>cells) per wing / Large single spots (>cells), number of spots / Small single spots (1-2 cells) per wing / Small single spots (1-2 cells), number of spots / Total spots per wing / Total spots, number of spots / Twin spots per wing / Twin spots, number of spots: 80 wings; for Small single spots (1-2 cells), statistical diagnosis / Total spots, statistical diagnosis: m = 2
Outline: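 48 h-old mwh/flr3 larvae were pretreated 24 h in the dark on filter paper with PP-IX (0, 0.69, 6.9, 69 mM in 5% sucrose). Each group was then split: one half received 20 Gy from a Co-60 source (dose rate up to 1259.44 Gy/h), the other stayed unirradiated. Larvae were reared on hydrated instant medium to eclosion. Wing spots were scored by SMART and analysed by Frei–Würgler statistics, m multiplication factor.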

48 h-larvae mwh+/+flr^3 = assay: Wing spot test; assay type: in vivo, Drosophila melanogaster; details: CrO3 0.025–2.5 mM
rats of the CF1 strain = details: cited from earlier work
[2] = tested on: somatic cells of Drosophila; details: PP-IX 69 mM, 24 h after administration, with 0.5 mM N-nitroso-N-ethylurea (ENU); cited from earlier work
[3] = tested on: 48 h-old mwh+/+flr^3 larvae; assay: Toxicity test; assay type: in vivo, Drosophila melanogaster; details: for % of non-viable larvae / No. of viable larvae ± SEM: 500 larvae
[4] = tested on: 48 h-larvae mwh +/+ flr^3; assay: Wing spot test; assay type: in vivo, Drosophila melanogaster; details: for Total spots, statistical diagnosis / Small single spots (1-2 cells), statistical diagnosis: m = 2; for Total spots, statistical diagnosis / Large single spots (>cells), statistical diagnosis / Small single spots (1-2 cells), statistical diagnosis: vs negative control; for Large single spots (>cells), statistical diagnosis: m = 5
Outline: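 Crosses: mwh/mwh females × flr3/TM3,Bds males mated 2 h, eggs laid over 2 h. 48 h larvae were collected on 20% sucrose, washed in 24 ± 1 °C water, held 24 h in the dark on filter paper with PP-IX (0–69 mM in 5% sucrose), then fed CrO3 (0.025–2.5 mM) in instant medium, in triplicate. Non-Ser wings were scored at 40× for small (1–2 cells), large and twin spots. Frei–Würgler one-sided test, α=β=0.05, m multiplication factor.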

[5] = PP-IX 0.69 mM 24 h pretreatment + 20 Gy gamma rays
[6] = PP-IX 0.69 mM + 20 Gy gamma rays
[7] = PP-IX 6.9 mM 24 h pretreatment + 20 Gy gamma rays
[8] = PP-IX 6.9 mM + 20 Gy gamma rays
[9] = PP-IX 69 mM 24 h pretreatment + 20 Gy gamma rays
[10] = PP-IX 69 mM + 20 Gy gamma rays, m = 5
[11] = PP-IX 0.69 mM 24 h pretreatment alone, 120 wings
[12] = PP-IX 6.9 mM 24 h pretreatment alone, 120 wings
[13] = PP-IX 69 mM 24 h pretreatment alone, 160 wings

Large single spots (>cells) per wing [4, 11]: 0.05 spots per wing
Large single spots (>cells), number of spots [4, 11]: 6
Small single spots (1-2 cells) per wing [4, 11]: 0.33 spots per wing
Small single spots (1-2 cells), number of spots [4, 11]: 40
Total spots per wing [4, 11]: 0.41 spots per wing
Total spots, number of spots [4, 11]: 49
Twin spots per wing [4, 11]: 0.03 spots per wing
Twin spots, number of spots [4, 11]: 3
Total spots, statistical diagnosis ([4]; PP-IX 0.69 mM alone): −
Large single spots (>cells), statistical diagnosis ([4]; PP-IX 0.69 mM alone): −
Large single spots (>cells) per wing [4, 12]: 0.05 spots per wing
Large single spots (>cells), number of spots [4, 12]: 6
Small single spots (1-2 cells) per wing [4, 12]: 0.23 spots per wing
Small single spots (1-2 cells), number of spots [4, 12]: 28
Total spots per wing [4, 12]: 0.28 spots per wing
Total spots, number of spots [4, 12]: 34
Twin spots per wing [4, 12]: 0 spots per wing
Twin spots, number of spots [4, 12]: (0)
Small single spots (1-2 cells), statistical diagnosis ([4]; PP-IX 6.9 mM alone): −
Total spots, statistical diagnosis ([4]; PP-IX 6.9 mM alone): −
Large single spots (>cells), statistical diagnosis ([4]; PP-IX 6.9 mM alone): −
Large single spots (>cells) per wing [4, 13]: 0.14 spots per wing
Large single spots (>cells), number of spots [4, 13]: 23
Small single spots (1-2 cells) per wing [4, 13]: 0.51 spots per wing
Small single spots (1-2 cells), number of spots [4, 13]: 81
Total spots per wing [4, 13]: 0.66 spots per wing
Total spots, number of spots [4, 13]: 106
Twin spots per wing [4, 13]: 0.01 spots per wing
Twin spots, number of spots [4, 13]: 2
Effect of PP-IX alone on basal mutation frequency ([4]; PP-IX 69 mM alone): doubled the basal mutation frequency
Small single spots (1-2 cells), statistical diagnosis ([4]; PP-IX 69 mM alone): +
Total spots, statistical diagnosis ([4]; PP-IX 69 mM alone): +
Large single spots (>cells), statistical diagnosis ([4]; PP-IX 69 mM alone): −
SMILES: C=CC1=C(C)c2cc3[nH]c(cc4nc(cc5[nH]c(cc1n2)c(C)c5CCC(=O)O)C(CCC(=O)O)=C4C)c(C)c3C=C [PP-IX, Protoporphyrin-IX]
Half life, Sod deficient strain (Drosophila strain; Sod deficient strain): half life was reduced
Lifespan, wild strain (Drosophila strain; wild Drosophila strain): prolong the lifespan
Large single spots (>cells) per wing [1, 5]: 1.16 spots per wing
Large single spots (>cells), number of spots [1, 5]: 93
Small single spots (1-2 cells) per wing [1, 5]: 0.82 spots per wing
Small single spots (1-2 cells), number of spots [1, 5]: 66
Total spots per wing [1, 5]: 2.07 spots per wing
Total spots, number of spots [1, 5]: 166
Twin spots per wing [1, 5]: 0.08 spots per wing
Twin spots, number of spots [1, 5]: 7
Small single spots (1-2 cells), statistical diagnosis [1, 6]: −
Total spots, statistical diagnosis [1, 6]: −
Twin spots, statistical diagnosis ([1]; PP-IX 0.69 mM + 20 Gy gamma rays, m = 5): −
Large single spots (>cells) per wing [1, 7]: 1.84 spots per wing
Large single spots (>cells), number of spots [1, 7]: 147
Small single spots (1-2 cells) per wing [1, 7]: 0.69 spots per wing
Small single spots (1-2 cells), number of spots [1, 7]: 55
Total spots per wing [1, 7]: 2.67 spots per wing
Total spots, number of spots [1, 7]: 214
Twin spots per wing [1, 7]: 0.15 spots per wing
Twin spots, number of spots [1, 7]: 12
Small single spots (1-2 cells), statistical diagnosis [1, 8]: −
Total spots, statistical diagnosis [1, 8]: −
Twin spots, statistical diagnosis ([1]; PP-IX 6.9 mM + 20 Gy gamma rays, m = 5): −
Large single spots (>cells) per wing [1, 9]: 1.52 spots per wing
Large single spots (>cells), number of spots [1, 9]: 122
Small single spots (1-2 cells) per wing [1, 9]: 1.16 spots per wing
Small single spots (1-2 cells), number of spots [1, 9]: 93
Total spots per wing [1, 9]: 2.76 spots per wing
Total spots, number of spots [1, 9]: 221
Twin spots per wing [1, 9]: 0.07 spots per wing
Twin spots, number of spots [1, 9]: 6
Small single spots (1-2 cells), statistical diagnosis ([1]; PP-IX 69 mM + 20 Gy gamma rays): −
Total spots, statistical diagnosis ([1]; PP-IX 69 mM + 20 Gy gamma rays): −
Large single spots (>cells), statistical diagnosis [1, 10]: −
Twin spots, statistical diagnosis [1, 10]: −
Effect on damage induced by gamma rays ([1]; PP-IX all tested concentrations, 20 Gy): no effect; also recorded: Absence of an inhibitor effect
Effect on genetic damage induced by CrO3 (48 h-larvae mwh+/+flr^3; PP-IX 0.69 mM): significant decrease of damage in four of the five concentrations of CrO3 tested; also recorded: significantly reduced the genetic damage induced by all CrO3 concentrations tested
Effect on genetic damage induced by CrO3 (48 h-larvae mwh+/+flr^3; PP-IX 6.9 mM): significantly decreased the frequency of damage induced by 2 and 2.5 mM of the mutagen
Effect on genetic damage induced by CrO3 (48 h-larvae mwh+/+flr^3; PP-IX 69 mM): only reduced the damage induced by 2.5 mM
Increase of catalase (CAT) activity (rats of the CF1 strain; after 2 h of administration): 30%
Lipid peroxidation (rats of the CF1 strain): induced lipid peroxidation
Superoxide dismutase (SOD) enzyme (rats of the CF1 strain): increased 24 h after administration
Mutagenicity in combination with ENU [2]: mutagenic
% of non-viable larvae ([3]; PP-IX 0.69 mM): 21%
No. of viable larvae ± SEM ([3]; PP-IX 0.69 mM): 394 ± 1.7
% of non-viable larvae ([3]; PP-IX 6.9 mM): 11%
No. of viable larvae ± SEM ([3]; PP-IX 6.9 mM): 447 ± 0.6
Reduction of toxicity compared to control ([3]; PP-IX 6.9 mM, not significantly): 5%
% of non-viable larvae ([3]; PP-IX 69 mM): 26%
No. of viable larvae ± SEM ([3]; PP-IX 69 mM): 368 ± 0.5
Toxicity compared to the control ([3]; PP-IX 0.69, 6.9, 69 mM (three concentrations tested)): nontoxic; also recorded: not toxic
Mutagenicity of PP-IX alone ([4]; PP-IX 69 mM, damage comparable with 0.25 mM of CrO3): mutagenic
Induction of genetic damage by PP-IX alone ([4]; PP-IX 0.69 and 6.9 mM): did not induce genetic damage
